Values without a mark were called inactive. Records with an inconclusive call do not appear. Calls of active or inactive are those of the source.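 The calls were made as follows, unless noted: active = viability at or below 27.92% in each of two runs, the all-compound median minus 4 SD; inconclusive = no clear call, values can overlap the other calls; inactive = the rest.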

The nature of assay [1]: S. cerevisiae growth inhibition in permissive medium (OD615), pilot counter-assay for S. cerevisiae lifespan shortening project, permissive growth control (AID 705;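 active = growth inhibition above 25% in both replicates, a cutoff set 3 SD above the mean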). The settings on record: OD615, 24 h, at 10 µM, hits give high values. Summed up: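 System: S. cerevisiae with engineered DeaD lifespan system / Measured by: absorbance (optical density) at 615 nm / Read-out: reduction in yeast growth (OD615) / Times: 4 h cell pre-growth, 24 h exposure at 30 °C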

A short description of assay [2]: S. cerevisiae growth inhibition in restrictive medium, OD615, pilot screen, restrictive growth control, yeast lifespan reduction project (AID 706;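 active = growth inhibition above a set limit, 3 SD over mean compound inhibition, in both replicates, cut at about 43% in these data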;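 also: modified DeaD lifespan yeast strain shifted to restrictive glucose medium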). The note with it: OD615, 48 h, at 10 µM, hits give high values. The method, boiled down:
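System: Engineered S. cerevisiae DeaD strain | Buffer or medium: Glucose-based CSMM-D restrictive medium | Schedule: 4 h pre-incubation, 48 h exposure at 30 °C | Technique: Optical density at 615 nm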

A short description of assay [3]: doxorubicin toxicity protection in MRP-1 cells – H69AR cells, CellTiter-Glo, duplicate, MRP-1 activator project, pilot screen (AID 807;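 active = viability increase at or above a cutoff of the median across tested compounds plus 3 SD, cut at about 8.5% in these data, passing the limit was not always enough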;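 also: compound pretreatment 18-22 h then 72 h combined with doxorubicin; 0% = doxorubicin alone and 100% = vehicle without doxorubicin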). The note with it: H69AR viability with doxorubicin, CellTiter-Glo luminescence; at 10 µM; hits give high values. (In general: Cellular ATP, detected with luciferase, serves as a proxy for viable cell number.)
Assay [4] in a line: viability of HCT116 without oncogenic beta-catenin – human colon tumor cells, pilot screen (AID 823;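 active = cell viability at or below a set limit in both duplicate runs, the limit being the all-compound median minus 4 SD, cut at about 23% in these data, passing the limit was not always enough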;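 also: 0% = wells killed by 20 µM Hyamine and 100% = untreated DMSO cell wells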). The settings on record: HCT116 beta-catenin knockout viability, CellTiter-Glo, 60 h; at 10 µM; hits give low values.
A short description of assay [5]: viability of PTEN-null HCT116 cells – cell-based, HCT116 clonal line, CellTiter-Glo, pilot screen (AID 824).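 Also: 0% = 20 µM Hyamine control and 100% = vehicle cell control.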 The settings on record: HCT116 PTEN-deleted viability, 60 h, at 10 µM, hits give low values.
A short description of assay [6]: RAM pathway blockade in budding yeast – dse1pr::URA3 reporter, 5-FOA selection, pilot screen (AID 869;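 active = inhibition over a set limit, the all-compound mean plus 3 SD, in both replicate runs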;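 also: 0% = DMSO wells with no growth and 100% = 10 µM 1-NA-PP1 with full growth; RAM network block rescues cells from 5-FOA so hits raise OD615 growth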). The note with it: S. cerevisiae dse1pr::URA3 5-FOA growth, OD615, 2 d; at 10 µM; hits give high values; strain carries analog-sensitive mutant Cbk1 kinase.
Assay [7] can be described thus: RAM signaling pathway blockade in yeast – S. cerevisiae, Pdr1DBD-CYC8 efflux-inhibited sensitized strain, primary screen (AID 1298;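 active = RAM network inhibition above 8.4% in each of two replicates, 3 SD over the compound average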;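 also: 0% = DMSO untreated cells without growth and 100% = 10 µM 1-NA-PP1 full growth; higher means more yeast growth rescued from 5-FOA killing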). The note with it: S. cerevisiae cbk1-as DSE1-URA3 strain, 5-FOA growth OD615, 2 d; at 50 µM; hits give high values.

Broadly, the viability is a read-out of living cells in per cent, often relative to untreated cells. Broadly, the inhibition is the share of the control response that was lost under treatment. Regarding `O=C(NC1CCCCC1)N1CCC(n2c(=O)[nH]c3ccccc32)CC1`, the growth inhibition is -8.88% in assay [1] and -10.8% in assay [2]. For the same compound, the viability increase in assay [3] is 1.07%. Also, the viability was 91.1% in assay [4] and 89.6% in assay [5]. Moreover, the inhibition in assay [6] is 2.25%. The RAM network inhibition in assay [7] was 5.7%.
For `O=C(NCc1ccc2c(c1)OCO2)C1CC(=O)N(CCc2ccccc2)C1` (stereo unspecified), the growth inhibition in assay [1] was 0.26%; in assay [2], 0.755%. Also, the viability increase in assay [3] is -0.29%. The viability is 96.1% in assay [4] and 95.7% in assay [5]. Also, in assay [6], the inhibition was 2.38%. In addition, the RAM network inhibition in assay [7] is 2.32%.
As to `c1ccc(COc2ccc(Nc3ncnc4nc[nH]c34)cc2)cc1`, the growth inhibition in assay [1] is -2.53%; in assay [2], 7.49%. Moreover, in assay [3], the viability increase is -0.86%. Moreover, the viability in assay [4] was 85.7%; in assay [5], 83%. For the same compound, the inhibition in assay [6] was 0.435%. Moreover, the RAM network inhibition in assay [7] is 4.8%.
For `COC(=O)c1ccsc1NC(=O)C1COc2ccccc2O1` (stereo unspecified), the growth inhibition in assay [1] is 6.25%; in assay [2] it was 8.76%. The viability increase in assay [3] was -1.07%. Moreover, the viability is 92.4% in assay [4] and 85.5% in assay [5]. Besides, the inhibition in assay [6] was 0.425%. Also, the RAM network inhibition in assay [7] was 8.05%.
On to `CC(C)(CC(=O)O)Cc1nc(-c2ccc(Cl)cc2)no1`, for which the growth inhibition is 2.38% in assay [1] and 10.4% in assay [2]. In addition, in assay [3], the viability increase is 1.26%. Besides, the viability was 100% in assay [4] and 93.2% in assay [5]. In assay [6], the inhibition is 0.855%. For the same compound, in assay [7], the RAM network inhibition is -3.9%.
For `COCCNC(=O)c1ccccc1NC(=O)C1COc2ccccc2O1` (stereo unspecified), the growth inhibition was -3.84% in assay [1] and -0.665% in assay [2]. In addition, the viability increase in assay [3] is -0.74%. Further, the results for the viability in assay [4] and in assay [5] were 95.8% and 102%, respectively. In addition, the inhibition in assay [6] was 2.8%. Besides, the RAM network inhibition in assay [7] was 4.39%.
Regarding `COc1ccc(CCNC(=O)CSc2nnnn2-c2ccccc2)cc1`, the growth inhibition is 2.08% in assay [1] and -9.2% in assay [2]. Moreover, in assay [3], the viability increase was -2.24%. In addition, the results for the viability in assay [4] and in assay [5] were 94.7% and 88.8%, respectively. Moreover, the inhibition in assay [6] is 1.33%. Moreover, in assay [7], the RAM network inhibition is 6.52%.
On to `O=C(CCCCCN1C(=O)C2C3C=CC(C3)C2C1=O)Nc1nccs1` (stereo unspecified), for which the growth inhibition in assay [1] was -3.44%; in assay [2], -2.41%. Besides, the viability increase in assay [3] was -1.31%. For the same compound, the viability in assay [4] is 100%; in assay [5] it was 91.5%. Also, the inhibition in assay [6] was 0.215%. In addition, the RAM network inhibition in assay [7] was 4.28%.
Take `N#CCCN1CCN(C(CNS(=O)(=O)c2ccc(Cl)cc2)c2ccccc2)CC1` (stereo unspecified): the growth inhibition in assay [1] was -11.4%; in assay [2], -16.5%. For the same compound, in assay [3], the viability increase is -1.72%. Also, the viability in assay [4] is 95.3%; in assay [5], 94.8%. Also, in assay [6], the inhibition is 1.9%. Further, in assay [7], the RAM network inhibition is 6.39%.
With `COc1ccc(OC)c(NC(=O)C2CCCN(S(=O)(=O)c3cccc4cccnc34)C2)c1` (stereo unspecified), the growth inhibition was -12.7% in assay [1] and -10.7% in assay [2]. For the same compound, the viability increase in assay [3] was -3.24%. For the same compound, the viability in assay [4] was 87.3%; in assay [5] it was 80.1%. In addition, the inhibition in assay [6] is 1.78%. Further, the RAM network inhibition in assay [7] was 6.71%.
As to `CCCc1cc(C(=O)N(C2CCCCC2)C2CCCCC2)no1`, the growth inhibition in assay [1] was 4.36%; in assay [2], 14.7%. Besides, the viability increase in assay [3] was -5.51%. The viability in assay [4] is 74.5%; in assay [5], 80.8%. Also, in assay [6], the inhibition is 1.57%. Moreover, the RAM network inhibition in assay [7] is 6.03%.
On to `O=C(Cn1c(NCCCO)nc2ccccc21)c1cccs1`, for which the growth inhibition in assay [1] is -5.45%; in assay [2], -2.54%. Also, the viability increase in assay [3] was -1.98%. In addition, the viability in assay [4] was 110%; in assay [5], 91.7%. Further, in assay [6], the inhibition was 2.46%. The RAM network inhibition in assay [7] is 0.62%.
As to `N#CCCN(CCC#N)C(=O)c1ccc(Cl)cc1`, the growth inhibition in assay [1] is -2.15%; in assay [2] it was -11.1%. Besides, the viability increase in assay [3] is -1.59%. Besides, the values for the viability in assay [4] and in assay [5] were 92.7% and 93.2%, respectively. For the same compound, the inhibition in assay [6] was 1.3%. Also, in assay [7], the RAM network inhibition was 3.78%.
As to `CC1=C(C(=O)OCc2ccc3c(c2)OCO3)C(c2ccc(Cl)cc2)NC(=O)N1` (stereo unspecified), the growth inhibition in assay [1] was -4.12%; in assay [2], -5.46%. In addition, the viability increase in assay [3] is -4.91%. For the same compound, the viability is 19.4% (active) in assay [4] and 22.3% (active) in assay [5]. The inhibition in assay [6] was 1.32%. The RAM network inhibition in assay [7] was 4.12%.
Consider `CCOC(=O)c1c(NC(=O)C2CCCN2S(=O)(=O)c2cccc3nsnc23)sc(C)c1C` (stereo unspecified), for which the growth inhibition is -7.06% in assay [1] and -0.39% in assay [2]. For the same compound, the viability increase in assay [3] was 0.59%. Also, the viability is 74% in assay [4] and 72.5% in assay [5]. For the same compound, the inhibition in assay [6] is 0.565%. Also, the RAM network inhibition in assay [7] is 7.77%.
On to `O=C(NCCc1csc(-c2cccnc2)n1)c1ccco1`, for which the figures for the growth inhibition in assay [1] and in assay [2] were 4.59% and 4.47%, respectively. Also, the viability increase in assay [3] was -4.68%. Also, the viability in assay [4] was 105%; in assay [5], 98.6%. In assay [6], the inhibition was 0.97%. Moreover, the RAM network inhibition in assay [7] was 2.36%.
`CC(C)N1C(=O)CCC1C(=O)N1CCC(Cc2ccccc2)CC1` (stereo unspecified): the growth inhibition in assay [1] was -8.06%; in assay [2] it was 0.645%. Besides, the viability increase in assay [3] was 1.19%. Further, the viability was 102% in assay [4] and 95.3% in assay [5]. Also, in assay [6], the inhibition is 1.92%. The RAM network inhibition in assay [7] is 2.34%.
On to `O=C(CCn1c(=O)sc2ccccc21)NCCN1CCOCC1`, for which the figures for the growth inhibition in assay [1] and in assay [2] were -3.08% and -14.8%, respectively. In assay [3], the viability increase is -1.01%. Further, the viability in assay [4] was 101%; in assay [5] it was 106%. Besides, in assay [6], the inhibition is 1.49%. Also, the RAM network inhibition in assay [7] was 1.56%.

The record behind these values is PubChem BioAssay.
